# In ChEMBL document CHEMBL1130743, “Immunosuppressant activity in human beta-casein fragment analogs” (1998):
# Non-standard residues stand in square brackets, D forms with d. Residues, ends and D or L forms follow the SMILES beside them. Ac5c = NC1(C(=O)O)CCCC1; GABA = NCCCC(=O)O
# Assays:
# Type in all cases: functional
# [1] = species: Mus musculus; test: Compound was tested for the immunomodulatory activity in vitro expressed as stimulation index by lymphocyte transformation test at 1 ug/mL
# Summary of the method: (§1)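 Normal Swiss mouse splenocytes, RBCs lysed with 0.83% NH4Cl in 10 mM Tris pH 7.2, held at 5x10⁶ cells/ml in RPMI with 10% FCS. Cells cultured 72 h at 37°C in CO₂ with PHA-P mitogen and peptide (10, 1, 0.1, 0.01 µg/ml), then [³H]thymidine pulse and 18 h further incubation. Read as DPM ratio to untreated wells; triplicate runs, ±SD.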
# [2] = species: Mus musculus; test: Compound was tested for the immunomodulatory activity in vitro expressed as stimulation index by lymphocyte transformation test at 10 ug/mL; summary of the method: as §1
# [3] = species: Mus musculus; test: Compound was tested for the immunomodulatory activity in vitro expressed as stimulation index by mixed lymphocyte reaction at 1 ug/mL
# [4] = species: Mus musculus; test: Compound was tested for the immunomodulatory activity in vitro expressed as stimulation index by lymphocyte transformation test at 0.01 ug/mL; summary of the method: as §1
# [5] = species: Mus musculus; test: Compound was tested for the immunomodulatory activity in vitro expressed as stimulation index by mixed lymphocyte reaction at 0.1 ug/mL
# [6] = species: Mus musculus; test: Compound was tested for the immunomodulatory activity in vitro expressed as stimulation index by lymphocyte transformation test at 0.1 ug/mL; summary of the method: as §1
# [7] = species: Mus musculus; test: Compound was tested for the immunomodulatory activity in vitro expressed as stimulation index by mixed lymphocyte reaction at 10 ug/mL
# [8] = species: Mus musculus; test: Compound was tested for the immunomodulatory activity in vitro expressed as stimulation index by mixed lymphocyte reaction (MLR) at 10 ug/mL
# [9] = species: Mus musculus; test: Compound was tested for the immunomodulatory activity in vitro expressed as stimulation index by mixed lymphocyte reaction 1 ug/mL
smiles,measurement,setting,value
CC[C@@H](C)[C@@H](NC(=O)[C@@H]1CCCN1C(=O)[C@@H](CCC(=O)O)NC(=O)[C@H](C)N)C(=O)N1CCC[C@H]1C(=O)N[C@H](Cc1ccc(O)cc1)C(=O)O,Stimulation index,[1],1.4
same,Stimulation index,[2],1.22
same,Stimulation index,[3],0.82
same,Stimulation index,[4],1.17
same,Stimulation index,[5],0.74
same,Stimulation index,[6],1.57
same,Stimulation index,[7],0.72
CC[C@H](C)[C@H](NC(=O)CNC(=O)CNC(=O)[C@@H](N)C(C)C)C(=O)N1CCC[C@H]1C(=O)N[C@@H](Cc1ccc(O)cc1)C(=O)O (H-VGGIPY-OH),Stimulation index,[1],1.15
same,Stimulation index,[2],1.22
same,Stimulation index,[3],0.95
same,Stimulation index,[4],0.93
same,Stimulation index,[5],0.66
same,Stimulation index,[6],1.03
same,Stimulation index,[7],0.88
CC[C@H](C)[C@H](NC(=O)CCCNC(=O)[C@@H](N)C(C)C)C(=O)N1CCC[C@H]1C(=O)N[C@@H](Cc1ccc(O)cc1)C(=O)O (H-V[GABA]IPY-OH),Stimulation index,[1],0.69
same,Stimulation index,[2],0.88
same,Stimulation index,[3],0.77
same,Stimulation index,[4],0.55
same,Stimulation index,[8],0.74
same,Stimulation index,[5],0.67
same,Stimulation index,[6],0.73
CC[C@H](C)[C@H](NC(=O)C1(NC(=O)[C@H](CCC(=O)O)NC(=O)[C@@H](N)C(C)C)CCCC1)C(=O)N1CCC[C@H]1C(=O)N[C@@H](Cc1ccc(O)cc1)C(=O)O (H-VE[Ac5c]IPY-OH),Stimulation index,[1],1.09
same,Stimulation index,[2],1.1
same,Stimulation index,[3],0.86
same,Stimulation index,[4],0.69
same,Stimulation index,[5],0.65
same,Stimulation index,[6],0.7
same,Stimulation index,[7],0.62
CC[C@@H](C)[C@@H](NC(=O)[C@@H]1CCCN1C(=O)[C@H](CCC(=O)O)NC(=O)[C@@H](N)C(C)C)C(=O)N1CCC[C@H]1C(=O)N[C@H](Cc1ccc(O)cc1)C(=O)O,Stimulation index,[9],0.75
same,Stimulation index,[1],1.22
same,Stimulation index,[2],1.18
same,Stimulation index,[4],0.82
same,Stimulation index,[5],0.93
same,Stimulation index,[6],1.08
same,Stimulation index,[7],0.77
CC[C@H](C)[C@H](NC(=O)[C@@H]1CCCN1C(=O)[C@H](CCC(=O)O)NC(=O)[C@@H](N)C(C)C)C(=O)N1CCC[C@H]1C(=O)N[C@@H](Cc1ccc(O)cc1)C(=O)O,Stimulation index,[1],1.5
same,Stimulation index,[2],1.45
same,Stimulation index,[3],0.9
same,Stimulation index,[4],1.27
same,Stimulation index,[5],1
same,Stimulation index,[6],1.43
same,Stimulation index,[7],0.9
CC[C@@H](C)[C@@H](NC(=O)[C@@H]1CCCN1C(=O)[C@H](CCC(=O)O)NC(=O)[C@H](C)N)C(=O)N1CCC[C@H]1C(=O)N[C@H](Cc1ccc(O)cc1)C(=O)O,Stimulation index,[1],1.3
same,Stimulation index,[2],1.32
same,Stimulation index,[3],0.89
same,Stimulation index,[4],1.32
same,Stimulation index,[5],0.84
same,Stimulation index,[6],1.27
same,Stimulation index,[7],0.75
